Test results as given in ChEMBL document CHEMBL1137329, “In silico-guided target identification of a scaffold-focused library: 1,3,5-triazepan-2,6-diones as novel phospholipase A2 inhibitors” (J Med Chem, 2006).
The source made the active and inactive calls. The calls are words filed in the database; no cut-off is given here.

Assays:
[1] = biological target: T1, Purine nucleoside phosphorylase (Homo sapiens) (UniProt P00491); test: Inhibition of human purine nucleoside phosphorylase
T1 sequence (whole entry): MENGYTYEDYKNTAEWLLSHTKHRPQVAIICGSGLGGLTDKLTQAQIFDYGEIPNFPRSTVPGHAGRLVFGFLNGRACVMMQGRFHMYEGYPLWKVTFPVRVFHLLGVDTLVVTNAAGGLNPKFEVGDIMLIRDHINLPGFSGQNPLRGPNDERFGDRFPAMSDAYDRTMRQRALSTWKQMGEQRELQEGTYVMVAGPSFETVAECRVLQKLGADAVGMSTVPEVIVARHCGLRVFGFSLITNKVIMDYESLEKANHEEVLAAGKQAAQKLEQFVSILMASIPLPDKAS

Homo sapiens = species: Homo sapiens; test: Inhibition of methionine aminopeptidase
[2] = biological target: T2, Thymidine kinase (Human alphaherpesvirus 1) (UniProt Q9QNF7); test: Inhibition of Herpes simplex virus type 1 thymidine kinase
T2 sequence (whole entry): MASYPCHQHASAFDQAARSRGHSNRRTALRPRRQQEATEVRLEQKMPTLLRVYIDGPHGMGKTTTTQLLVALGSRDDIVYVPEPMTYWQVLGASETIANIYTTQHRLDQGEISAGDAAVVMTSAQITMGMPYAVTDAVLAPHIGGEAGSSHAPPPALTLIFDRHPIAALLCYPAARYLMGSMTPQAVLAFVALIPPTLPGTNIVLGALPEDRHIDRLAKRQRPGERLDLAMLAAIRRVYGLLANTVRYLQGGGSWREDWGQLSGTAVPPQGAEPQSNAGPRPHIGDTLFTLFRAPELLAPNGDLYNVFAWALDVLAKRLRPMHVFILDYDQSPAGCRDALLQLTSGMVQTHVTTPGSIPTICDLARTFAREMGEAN

[3] = biological target: T3, Group 3 secretory phospholipase A2 (Homo sapiens) (UniProt Q9NZ20); test: Inhibition of human group 3 sPLA2 at 100 uM
T3 sequence (whole entry): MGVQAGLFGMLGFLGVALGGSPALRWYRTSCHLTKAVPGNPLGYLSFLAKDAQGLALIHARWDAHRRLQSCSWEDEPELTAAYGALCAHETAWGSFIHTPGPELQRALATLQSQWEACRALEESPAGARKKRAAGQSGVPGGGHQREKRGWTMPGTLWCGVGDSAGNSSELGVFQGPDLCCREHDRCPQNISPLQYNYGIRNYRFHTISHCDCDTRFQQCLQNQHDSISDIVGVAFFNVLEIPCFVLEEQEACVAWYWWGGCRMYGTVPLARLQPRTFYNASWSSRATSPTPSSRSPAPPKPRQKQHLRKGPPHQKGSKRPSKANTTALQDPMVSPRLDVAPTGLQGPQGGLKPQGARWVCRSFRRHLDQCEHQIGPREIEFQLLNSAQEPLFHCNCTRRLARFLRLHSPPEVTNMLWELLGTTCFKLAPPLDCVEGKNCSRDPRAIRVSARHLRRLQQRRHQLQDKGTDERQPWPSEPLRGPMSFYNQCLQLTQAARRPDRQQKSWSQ
Summary of the method: (§1)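 Human group III sPLA2 catalytic domain made in Drosophila S2 cells. Inhibitor at 10 or 100 µM preincubated 10 min with enzyme in Tris pH 8.0 buffer with 10 mM CaCl2 and 0.1% BSA. Then 15 min room-temperature hydrolysis of 3H-oleate-labelled E. coli membranes. Stopped with EDTA and fatty-acid-free BSA; supernatant counts after centrifugation.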

Sulfotransferase 1E1 = biological target: T4, Sulfotransferase 1E1 (Homo sapiens, UniProt P49888); test: Inhibition of human estrogen sulfotransferase
T4 sequence (P49888 whole entry): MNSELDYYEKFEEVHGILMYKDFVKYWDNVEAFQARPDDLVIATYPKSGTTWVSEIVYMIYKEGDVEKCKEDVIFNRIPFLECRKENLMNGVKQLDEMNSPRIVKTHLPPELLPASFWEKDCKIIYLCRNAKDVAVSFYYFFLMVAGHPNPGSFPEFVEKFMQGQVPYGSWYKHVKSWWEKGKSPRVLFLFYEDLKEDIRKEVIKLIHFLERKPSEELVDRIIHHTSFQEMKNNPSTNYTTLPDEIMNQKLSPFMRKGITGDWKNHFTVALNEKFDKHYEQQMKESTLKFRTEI

[4] = biological target: T3, Group 3 secretory phospholipase A2 (Homo sapiens); test: Inhibition of human group 3 sPLA2 at 10 uM; summary of the method: as §1
[5] = biological target: T5, Phospholipase A2 group V (Homo sapiens) (UniProt P39877); test: Inhibition of human group 5 sPLA2 at 30 uM
T5 sequence (whole entry): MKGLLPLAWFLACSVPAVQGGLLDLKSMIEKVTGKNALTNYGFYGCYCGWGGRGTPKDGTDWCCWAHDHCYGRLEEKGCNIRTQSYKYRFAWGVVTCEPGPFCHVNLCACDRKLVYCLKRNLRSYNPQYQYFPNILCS
Summary of the method: (§2)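 Recombinant human sPLA2 expressed in E. coli, at 40 pM for group V or 20 pM for group X, preincubated with inhibitor 10 min (15 min in legends). Buffer is 100 mM Tris pH 8.0, 10 mM CaCl2, 0.1% BSA. Substrate is E. coli membranes carrying 100,000 dpm 3H-oleate phospholipids, 15 min at room temperature. Reaction stopped with EDTA/fatty-acid-free BSA and centrifuged; supernatant radioactivity counted. Single 30 µM or concentration series for IC50; at least three experiments.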

[6] = biological target: T6, Group 10 secretory phospholipase A2 (Homo sapiens) (UniProt O15496); test: Inhibition of human group 10 sPLA2 at 30 uM; summary of the method: as §2
T6 sequence (whole entry): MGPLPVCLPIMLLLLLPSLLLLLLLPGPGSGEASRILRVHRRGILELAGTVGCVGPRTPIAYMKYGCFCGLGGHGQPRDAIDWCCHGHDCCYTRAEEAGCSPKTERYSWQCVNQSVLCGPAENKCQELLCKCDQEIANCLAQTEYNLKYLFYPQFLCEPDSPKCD

[7] = biological target: T7, Phospholipase A2, membrane associated (Homo sapiens) (UniProt P14555); test: Inhibition of human group 2A sPLA2 at 30 uM
T7 sequence (whole entry): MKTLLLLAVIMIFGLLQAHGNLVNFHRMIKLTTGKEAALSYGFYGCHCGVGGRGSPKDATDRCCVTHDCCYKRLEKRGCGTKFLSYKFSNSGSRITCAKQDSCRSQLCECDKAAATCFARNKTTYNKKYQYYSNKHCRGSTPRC
Summary of the method: (§3)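 Recombinant human group IB or IIA sPLA2 from E. coli, enzyme level set for linear hydrolysis. Preincubated 10 min with inhibitor at 30 µM in 100 mM Tris pH 8.0, 10 mM CaCl2, 0.1% BSA. 3H-oleate-labelled E. coli membrane substrate added for 15 min at room temperature. Stopped with EDTA/BSA, centrifuged at 14000g, released radioactivity counted; expressed as percent inhibition.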

[8] = biological target: Phospholipase A2 (Homo sapiens) (UniProt P04054); test: Inhibition of human group 1B sPLA2 at 30 uM; summary of the method: as §3
Phospholipase A2 (Homo sapiens), sequence (P04054 23-148 limits assumed): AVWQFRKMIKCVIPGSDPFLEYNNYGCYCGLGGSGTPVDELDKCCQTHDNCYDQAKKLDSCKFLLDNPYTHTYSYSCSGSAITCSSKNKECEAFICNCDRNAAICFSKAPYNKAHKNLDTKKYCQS

[9] = biological target: T8, Group 10 secretory phospholipase A2 (Homo sapiens, UniProt O15496); test: Inhibition of human group 10 sPLA2; summary of the method: as §2
T8 sequence (O15496 whole entry): T6 sequence (whole entry)

Phospholipase A2 group V = biological target: T9, Phospholipase A2 group V (Homo sapiens, UniProt P39877); test: Inhibition of human group 5 sPLA2; summary of the method: as §2
T9 sequence (P39877 whole entry): T5 sequence (whole entry)

[10] = biological target: T10, Purine nucleoside phosphorylase (Toxoplasma gondii, UniProt Q2HXR2); test: Inhibition of Toxoplasma gondii purine nucleoside phosphorylase
T10 sequence (Q2HXR2 whole entry): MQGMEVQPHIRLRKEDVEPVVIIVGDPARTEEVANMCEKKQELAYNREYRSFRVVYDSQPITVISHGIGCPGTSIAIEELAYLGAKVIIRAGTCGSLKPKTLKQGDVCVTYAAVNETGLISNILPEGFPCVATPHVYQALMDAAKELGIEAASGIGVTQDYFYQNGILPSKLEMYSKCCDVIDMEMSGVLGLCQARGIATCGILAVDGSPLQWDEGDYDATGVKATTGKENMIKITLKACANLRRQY

| SMILES | Activity [1] | Activity (Homo sapiens) | Activity [2] | Activity [3] | Activity (Sulfotransferase 1E1) | Activity [4] | inhibition [5] | further results |
| --- | --- | --- | --- | --- | --- | --- | --- | --- |
| CN1CNC(=O)N[C@@H](CN)C1=O | inactive | inactive | inactive | inactive | Not Active | inactive | – | – |
| CN1CN(CCCC(=O)O)C(=O)N[C@@H](Cc2ccccc2)C1=O | – | – | – | – | – | – | > 70% | inhibition [6]: > 70% |
| CN1CN(CC(=O)O)C(=O)N[C@@H](Cc2ccccc2)C1=O | inactive | inactive | inactive | inactive | Not Active | inactive | – | inhibition [7]: 25%; Activity [8]: inactive |
| CN1CN(CCCC(N)=O)C(=O)N[C@@H](Cc2ccccc2)C1=O | – | – | – | – | – | – | > 70% | – |
| CN1CN(C/C=C/C(=O)O)C(=O)N[C@@H](Cc2ccccc2)C1=O | – | – | – | – | – | – | > 70% | IC50 [9]: 10 µM; IC50 (Phospholipase A2 group V): 12 µM; inhibition [6]: > 70% |
| CN1CN(CC(=O)OC(C)(C)C)C(=O)N(CC(=O)OC(C)(C)C)[C@@H](Cc2ccccc2)C1=O | – | – | – | – | – | – | > 70% | IC50 [9]: 11 µM; IC50 (Phospholipase A2 group V): 11 µM |
| O=C1[C@@H]2Cc3ccccc3CN2C(=O)N[C@@H]2CCCN12 | inactive | inactive | inactive | inactive | Not Active | inactive | – | – |
| CN1CN(CC(=O)OC(C)(C)C)C(=O)N[C@@H](Cc2ccccc2)C1=O | – | – | – | – | – | – | > 70% | – |
| CC(C)(C)OC(=O)CN1C(=O)N(CC(=O)OC(C)(C)C)[C@@H](Cc2ccccc2)C(=O)N2CCC[C@H]21 | – | – | – | – | – | – | – | inhibition [6]: > 70% |
| O=C1N[C@@H](Cc2ccccc2)C(=O)N2C[C@H](OCc3ccccc3)C[C@H]2N1 | inactive | inactive | inactive | inactive | Not Active | inactive | – | Ki [10]: 8 µM |
| CN1C(=O)[C@H](Cc2ccccc2)NC(=O)N[C@@H]1Cc1ccccc1 | – | – | – | – | – | – | > 70% | IC50 [9]: 13 µM; IC50 (Phospholipase A2 group V): 11 µM |
| CN1CN(C/C=C/C(=O)OC(C)(C)C)C(=O)N[C@@H](Cc2ccccc2)C1=O | – | – | – | – | – | – | – | inhibition [6]: > 70% |
| CC(C)(C)OC(=O)CN1C(=O)N[C@@H](Cc2ccccc2)C(=O)N2CCC[C@@H]12 | – | – | – | – | – | – | > 70% | – |
| C[C@@H]1NC(=O)NC2Cc3ccccc3CN2C1=O (stereo partly drawn) | inactive | inactive | inactive | inactive | Not Active | inactive | – | – |
| CN1CNC(=O)N[C@@H](Cc2ccccc2)C1=O | inactive | inactive | inactive | inactive | Not Active | inactive | – | – |
| CC(C)[C@@H]1NC(=O)N(CC(=O)OC(C)(C)C)CN(C)C1=O | – | – | – | – | – | – | > 70% | IC50 [9]: 11 µM; IC50 (Phospholipase A2 group V): 12 µM; inhibition [6]: > 70% |
| O=C1N[C@@H](Cc2ccccc2)C(=O)N2C[C@H](O)C[C@H]2N1 | inactive | inactive | inactive | inactive | Not Active | inactive | – | – |
| CN1CN(CC(=O)O)C(=O)N(CC(=O)O)[C@@H](Cc2ccccc2)C1=O | – | – | – | – | – | – | > 70% | – |
| COC(=O)CN1CN(C)C(=O)[C@H](Cc2ccccc2)NC1=O | – | – | – | – | – | – | > 70% | – |
| CC(C)C[C@@H]1NC(=O)NCN(C)C1=O | inactive | inactive | inactive | inactive | Not Active | inactive | – | – |
| CN1CN(CC(=O)OC(C)(C)C)C(=O)N[C@@H](Cc2ccc3ccccc3c2)C1=O | – | – | – | – | – | – | > 70% | – |
| CC(C)(C)OC(=O)CN1C(=O)N[C@@H](Cc2ccc3ccccc3c2)C(=O)N2CCC[C@@H]12 | – | – | – | – | – | – | > 70% | – |
| CC(C)[C@@H]1NC(=O)N(Cc2ccccc2)CN(C)C1=O | – | – | – | – | – | – | > 70% | inhibition [6]: > 70% |
